Measured values gathered from unrelated publications.
Read-out: cell growth or viability

| SMILES | cell line | method | tested at | time | setting | endpoint | value |
| --- | --- | --- | --- | --- | --- | --- | --- |
| N.N.[Cl][Pt][Cl] | HBL1 | ATP luminescence | – | 72 h | – | IC50 | 1310 nM |
| O=C(CCCCCCNC(=O)c1cnc(N(c2ccccc2)c2ccccc2)nc1)NO | MV4-11 | ATP luminescence | – | 72 h | – | EC50 | 713 nM |
| N.N.[Cl][Pt][Cl] | MDA-MB-468 | MTT | – | 48 h | – | IC50 | 5000 nM |
| CN(C)c1ccc(C(=O)NCCCCCCC(=O)NO)cc1 | HBL1 | ATP luminescence | 0.1 µM | 5 days | – | viability | 125% |
| COc1c(C)c2c(c(O)c1C/C=C(\C)CCC(=O)O)C(=O)OC2 | MDA-MB-468 | – | – | – | – | IC50 | 417 nM |
| N.N.[Cl][Pt][Cl] | BEAS-2B | MTT | – | 24 h | – | IC50 | 103000 nM |
| Cn1cc2cc(C(F)(F)c3nnc4ccc(-c5cnn(C6CC6)c5)nn34)c(F)cc2n1 | KATO III | CCK-8 | – | 72 h | – | IC50 | > 1000 nM |
| N.N.[Cl][Pt][Cl] | MDA-MB-468 | MTT | – | 48 h | dark | IC50 | 6970 nM |
